# Results as given in ChEMBL document CHEMBL2417474, “Synthesis, antiproliferative and anti-inflammatory activities of some novel 6-aryl-2-(p-(methanesulfonyl)phenyl)-4,5-dihydropyridazi-3(2H)-ones” (Eur J Med Chem, 2013).
# Columns and labels:
# Type in all cases: functional
# Rattus norvegicus = assay: Antiinflammatory activity in Wistar rat assessed as inhibition of carrageenan-induced paw edema at 0.05 mmol/kg, po administered 30 mins prior challenge measured after 3 hrs
# Outline: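 Wistar rats of either sex, 150–175 g, fasted 16 h, 6 per group. Dosed orally at 0.05 mmol/kg, suspended in 1% CMC in water (10 ml/kg). 30 min later, 0.1 ml of 1% carrageenan in saline injected subplantar into the left hind paw. Paw volume read by plethysmometer at 0, 3 and 5 h. % inhibition = (1 − Vt/Vc) × 100 against the vehicle group.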
# [1] = Growth inhibition of human Hs 578T cells assessed as cell growth at 10 uM after 48 hrs by sulforhodamine B assay; conditions: read-out: Activity
# PC-3 [2] = assay: Growth inhibition of human PC3 cells assessed as cell growth at 10 uM after 48 hrs by sulforhodamine B assay; conditions: PC-3, 48 h, read-out: Activity
# SN12C [3] = assay: Growth inhibition of human SN12C cells assessed as cell growth at 10 uM after 48 hrs by sulforhodamine B assay; conditions: read-out: Activity
# 786-0 = assay: Growth inhibition of human 786-0 cells assessed as cell growth at 10 uM after 48 hrs by sulforhodamine B assay; conditions: 786-0, 48 h, read-out: Activity
# OVCAR-5 [4] = assay: Growth inhibition of human OVCAR5 cells assessed as cell growth at 10 uM after 48 hrs by sulforhodamine B assay; conditions: OVCAR-5, 48 h, read-out: Activity
# MDA-MB-435 = assay: Growth inhibition of human MDA-MB-435 cells assessed as cell growth at 10 uM after 48 hrs by sulforhodamine B assay; conditions: MDA-MB-435, 48 h, read-out: Activity
# M14 = assay: Growth inhibition of human M14 cells assessed as cell growth at 10 uM after 48 hrs by sulforhodamine B assay; conditions: M14, 48 h, read-out: Activity
# LOX IMVI [5] = assay: Growth inhibition of human LOXIMVI cells assessed as cell growth at 10 uM after 48 hrs by sulforhodamine B assay; conditions: read-out: Activity
# [6] = Growth inhibition of human HCC2998 cells assessed as cell growth at 10 uM after 48 hrs by sulforhodamine B assay; conditions: HCC 2998, 48 h, read-out: Activity
# NCI-H226 = assay: Growth inhibition of human NCI-H226 cells assessed as cell growth at 10 uM after 48 hrs by sulforhodamine B assay; conditions: NCI-H226, 48 h, read-out: Activity
# HOP-92 = assay: Growth inhibition of human HOP92 cells assessed as cell growth at 10 uM after 48 hrs by sulforhodamine B assay; conditions: HOP-92, 48 h, read-out: Activity
# MDA-MB-468 = assay: Growth inhibition of human MDA-MB-468 cells after 48 hrs by sulforhodamine B assay; conditions: MDA-MB-468, 48 h
# Outline: (§1)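 NCI 60-cell-line panel. Cells were grown in medium with 5% fetal calf serum and 2 mM L-glutamine, then preincubated 24 h in plates. Compounds were added from DMSO at five 10-fold concentrations from 100 to 0.01 µM and left on cells continuously for 48 h. Cell growth was read by sulforhodamine B protein stain. GI50 is the concentration that halves net protein increase relative to control cells.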
# [7] = Growth inhibition of human Hs 578T cells after 48 hrs by sulforhodamine B assay
# Outline: (§2)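 NCI 60-cell-line panel grown in RPMI-type medium with 5% fetal calf serum and 2 mM L-glutamine. Cells preincubated 24 h, then exposed continuously for 48 h to compound in DMSO at 10^-4 to 10^-8 M (five 10-fold levels). Growth read by SRB protein stain. GI50 is the concentration giving a 50% reduction in net protein increase relative to control cells.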
# DU-145 = assay: Growth inhibition of human DU145 cells after 48 hrs by sulforhodamine B assay; conditions: DU-145, 48 h; outline: as §2
# PC-3 [8] = assay: Growth inhibition of human PC3 cells after 48 hrs by sulforhodamine B assay; conditions: PC-3, 48 h; outline: as §1
# SN12C [9] = assay: Growth inhibition of human SN12C cells after 48 hrs by sulforhodamine B assay
# Outline: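 Part of the NCI 60-cell-line panel. Cells were grown in 1640 medium with 5% fetal calf serum and 2 mM L-glutamine, then preincubated 24 h before compound was added. Compounds in DMSO were tested at five concentrations (100, 10, 1, 0.1, 0.01 µM) with 48 h continuous exposure. Read-out was SRB protein staining; GI50 is the concentration halving the net protein increase versus control.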
# SK-OV-3 = assay: Growth inhibition of human SKOV3 cells after 48 hrs by sulforhodamine B assay; conditions: SK-OV-3, 48 h; outline: as §1
# OVCAR-5 [10] = assay: Growth inhibition of human OVCAR5 cells after 48 hrs by sulforhodamine B assay; conditions: OVCAR-5, 48 h; outline: as §1
# OVCAR-3 = assay: Growth inhibition of human OVCAR3 cells after 48 hrs by sulforhodamine B assay; conditions: OVCAR-3, 48 h; outline: as §1
# UACC-257 = assay: Growth inhibition of human UACC257 cells after 48 hrs by sulforhodamine B assay; conditions: UACC-257, 48 h
# Outline: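 NCI 60-line panel. Cells were grown in medium with 5% fetal calf serum and 2 mM L-glutamine and preincubated 24 h in plates. Compound in DMSO was added at 10^-4 to 10^-8 M (five 10-fold levels), with continuous exposure for 48 h. Growth was read by SRB protein staining. GI50 is the concentration giving 50% reduction in net protein increase versus control cells.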
# SK-MEL-2 = assay: Growth inhibition of human SK-MEL-2 cells after 48 hrs by sulforhodamine B assay; conditions: SK-MEL-2, 48 h; outline: as §1
# SK-MEL-28 = assay: Growth inhibition of human SK-MEL-28 cells after 48 hrs by sulforhodamine B assay; conditions: SK-MEL-28, 48 h; outline: as §1
# Malme-3M = assay: Growth inhibition of human MALME-3M cells after 48 hrs by sulforhodamine B assay; outline: as §2
# LOX IMVI [11] = assay: Growth inhibition of human LOXIMVI cells after 48 hrs by sulforhodamine B assay; outline: as §2
# SNB-75 = assay: Growth inhibition of human SNB75 cells after 48 hrs by sulforhodamine B assay; conditions: SNB-75, 48 h; outline: as §1
# HCT-15 = assay: Growth inhibition of human HCT15 cells after 48 hrs by sulforhodamine B assay; conditions: HCT-15, 48 h; outline: as §2
# COLO 205 = assay: Growth inhibition of human COLO205 cells after 48 hrs by sulforhodamine B assay; conditions: COLO 205, 48 h; outline: as §2
# [12] = read-out: LC50 (the source's name)
compound,measurement,setting,value
Cc1ccc(C2=NN(c3ccc(S(C)(=O)=O)cc3)C(=O)CC2)cc1,inhibition in vivo at 50 µmol/kg,Rattus norvegicus,46.7%
same,growth at 10 µM,[1],-1.17%
same,growth at 10 µM,PC-3 [2],29.3%
same,growth at 10 µM,SN12C [3],39.7%
same,growth at 10 µM,786-0,38.3%
same,growth at 10 µM,OVCAR-5 [4],53.1%
same,growth at 10 µM,MDA-MB-435,-61.2%
same,growth at 10 µM,M14,10.2%
same,growth at 10 µM,LOX IMVI [5],33.7%
same,growth at 10 µM,[6],47.2%
same,growth at 10 µM,NCI-H226,77.6%
same,growth at 10 µM,HOP-92,60.9%
same,GI50,MDA-MB-468,1.23 µM
same,LC50 (concentration killing 50% of cells),MDA-MB-468,> 100 µM
same,TGI,MDA-MB-468,4.86 µM
same,GI50,[7],0.46 µM
same,LC50 (concentration giving 50% net cell kill),[7],> 100 µM
same,GI50,DU-145,2.91 µM
same,TGI,DU-145,> 100 µM
same,CC50,DU-145; [12],> 100 µM
same,GI50,PC-3 [8],1.43 µM
same,LC50,PC-3 [8],> 100 µM
same,TGI,PC-3 [8],> 100 µM
same,LC50,SN12C [9],> 100 µM
same,GI50,SK-OV-3,1.15 µM
same,LC50,SK-OV-3,> 100 µM
same,TGI,SK-OV-3,20.7 µM
same,GI50,OVCAR-5 [10],3.69 µM
same,TGI,OVCAR-5 [10],> 100 µM
same,CC50,OVCAR-5 [10]; [12],> 100 µM
same,GI50,OVCAR-3,0.36 µM
same,"LC50 (lethal concentration, 50% net cell kill)",OVCAR-3,> 100 µM
same,TGI,OVCAR-3,3.33 µM
same,GI50,UACC-257,0.61 µM
same,LC50 (concentration killing 50% of cells),UACC-257,> 100 µM
same,TGI,UACC-257,> 100 µM
same,GI50,SK-MEL-2,0.43 µM
same,LC50,SK-MEL-2,> 100 µM
same,TGI,SK-MEL-2,> 100 µM
same,GI50,SK-MEL-28,0.66 µM
same,TGI,SK-MEL-28,> 100 µM
same,CC50,SK-MEL-28; [12],> 100 µM
same,TGI,Malme-3M,> 100 µM
same,CC50,Malme-3M; [12],> 100 µM
same,GI50,LOX IMVI [11],0.74 µM
same,TGI,LOX IMVI [11],> 100 µM
same,CC50,LOX IMVI [11]; [12],> 100 µM
same,GI50,SNB-75,0.54 µM
same,TGI,SNB-75,> 9.25 µM
same,CC50,SNB-75; [12],> 100 µM
same,GI50,HCT-15,0.61 µM
same,LC50,HCT-15,> 100 µM
same,TGI,HCT-15,> 100 µM
same,GI50,COLO 205,0.52 µM
same,TGI,COLO 205,6.07 µM
same,CC50,COLO 205; [12],> 100 µM
